Measured values published in the RNAGym collection of RNA variant scans (doi:10.1126/science.aae0568).
Variants at the floor of the assay were thinned out.

B1: tRNA (parent)
chain: GUUCCGUUGGCGUAAUGGUAACGCGUCUCCCUCCUAAGGAGAAGACUGCGGGUUCGAGUCCCGUACGGAACG

Variants of: B1
Assay: yeast fitness relative to wild type (ratio to wild type); higher = fitter; tRNA-Arg(CCU), competitive growth, 37 C, YPD
Method in brief: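 Changes in genotype frequencies gave Darwinian fitness relative to wild type. Frequencies were read by 100-nucleotide paired-end sequencing of gene amplicons before and after pooled Saccharomyces cerevisiae strains, carrying tRNA-Arg(CCU) gene variants at the native locus, were competed in YPD at 37°C for 24 hours in six replicates. A genotype was kept only with ≥ 100 starting reads, and estimates < 0.5 were set to 0.5.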
With C5A U7C C34U C66U the yeast fitness was ≤ 0.5. With C5G A15G C24G U32A C34G G68A A69U A70U the yeast fitness was 0.516. In the case of C5G A15C C22A G63A A65G, the yeast fitness is reported as ≤ 0.5. In the case of C4U U35C A45G C49G G56A A65C, the yeast fitness is reported as ≤ 0.5. C5A U16C A21C C33U A40G U54G C62G gave a yeast fitness of 0.577. With C5A C11A C24U U26C C29U C31G A42G the yeast fitness was ≤ 0.5. With C5G C30A C34G the yeast fitness was ≤ 0.5. For C5A C60G C66U G67A, the yeast fitness was ≤ 0.5. Work on C5A A20G G39C G52A yielded a yeast fitness of 0.593. With C5A U8C A20G C34G A43U C66U the yeast fitness was ≤ 0.5. With C5A U7C C30A C31U the yeast fitness was ≤ 0.5. For C5A U7A A21G, the yeast fitness was ≤ 0.5. With C4U U28A A57C C61A the yeast fitness was ≤ 0.5. With C5A A15C C29A G39A C60G A70G the yeast fitness was ≤ 0.5. For C5G A15U A69U, the yeast fitness was 0.698. In the case of C5A C34A C46U A57G, the yeast fitness is reported as ≤ 0.5. With C5A C30A C34U C46U the yeast fitness was ≤ 0.5. C5A C30U gave a yeast fitness of 0.693. Work on C5A G39C yielded a yeast fitness of 0.673. In the case of C5A A40C, the yeast fitness is reported as 0.727. In the case of C5A A37C C46U A65C, the yeast fitness is reported as ≤ 0.5. For C5G A21G G44A, the yeast fitness was 0.59. For C5A C11G A40G G67C A69U, the yeast fitness was ≤ 0.5. For C5A C30A G44A, the yeast fitness was 0.584. In the case of C4U U64C, the yeast fitness is reported as 0.962. In the case of C5A U8C A14G A21G A45C G56C, the yeast fitness is reported as ≤ 0.5. In the case of C5G C24U U26C C31U, the yeast fitness is reported as 0.749. With C5A G25A U28C C31U A40C A42G the yeast fitness was ≤ 0.5. Variant C5A G67C has a yeast fitness of 1.03. For C5A A20G G41C A65U, the yeast fitness was ≤ 0.5. For C5G A14U C49A A57G, the yeast fitness was 0.639. In the case of C5G C11G A14U A15U C29A C60G, the yeast fitness is reported as ≤ 0.5. For C5G C29G A43C G52A G67A, the yeast fitness was ≤ 0.5. With C5G A14U A20U G41A A57G the yeast fitness was ≤ 0.5. Variant C5A C11A A42U U53A has a yeast fitness of 0.616. With C5G A14U G23C C33A the yeast fitness was ≤ 0.5. In the case of C5A G52A G58C, the yeast fitness is reported as ≤ 0.5. Work on C5G A15U U35A yielded a yeast fitness of 0.696. In the case of C5G A21U C27U U28G C33G A36G, the yeast fitness is reported as ≤ 0.5. For C5G A20G A36C A70C, the yeast fitness was ≤ 0.5. With C5G A36U A42G A57C the yeast fitness was ≤ 0.5. For C5A A36G G44A U47C A70U, the yeast fitness was ≤ 0.5. C5A G12C gave a yeast fitness of 0.746. C5A A40C C46U G52C showed a yeast fitness of 0.547. In the case of C5A G9A G25A A69U, the yeast fitness is reported as ≤ 0.5. With C5A C11U G44C C49U the yeast fitness was 0.53. In the case of C5A C22G C31G, the yeast fitness is reported as ≤ 0.5. With C5G A36G A43U the yeast fitness was 0.549. In the case of C5G C30G G56C C61U A65C, the yeast fitness is reported as 0.616. With C5A U26A G56A A65G the yeast fitness was 0.565. With C5A G39A U47A G68C the yeast fitness was ≤ 0.5. Variant C4U U54C has a yeast fitness of 0.921. For C5G A21G G41A, the yeast fitness was 0.503. C5G C27G C33U G56A A69U gave a yeast fitness of 0.52. In the case of C5G A20C A42U G44A C61G, the yeast fitness is reported as ≤ 0.5. With C5A G17A C46A C55A the yeast fitness was ≤ 0.5. For C5G C27G C46G A65G, the yeast fitness was ≤ 0.5. With C5A C62U the yeast fitness was 0.954. In the case of C5G A14C C34G, the yeast fitness is reported as ≤ 0.5. C5A U26A A40G G58C G67U showed a yeast fitness of 0.56. In the case of C5A U7C G48C, the yeast fitness is reported as ≤ 0.5. For C5A G17A G25A G48C, the yeast fitness was ≤ 0.5. C5A A15C C29U C46U U53A gave a yeast fitness of 0.52. In the case of C5A A42G G51C, the yeast fitness is reported as ≤ 0.5. For C5G C30U A65U, the yeast fitness was ≤ 0.5. In the case of C5A G39A G44A C62G C66G, the yeast fitness is reported as ≤ 0.5. With C5A G17A A36G G67A A69U the yeast fitness was ≤ 0.5. In the case of C5A A42G G63C, the yeast fitness is reported as 0.59. In the case of C5G C22A A37G, the yeast fitness is reported as ≤ 0.5. With C5G A43G A70G the yeast fitness was 0.537. For C5G C11A A40C U59C, the yeast fitness was ≤ 0.5. With C4U U32A G50A G67A the yeast fitness was ≤ 0.5. With C5A C11U A21C the yeast fitness was 0.654. Variant C5G A65C has a yeast fitness of 0.775. For C5A A15C C29A A42C A45G G56C, the yeast fitness was ≤ 0.5. In the case of C5G A36U U59G A65U, the yeast fitness is reported as ≤ 0.5. In the case of C5A G12A G18A A65U, the yeast fitness is reported as ≤ 0.5. C5A G48A C49G gave a yeast fitness of 0.682. For C5A A20C U64A G67A, the yeast fitness was ≤ 0.5. With C5G C22A A37G G50C the yeast fitness was 0.55. C5A A43U U47C showed a yeast fitness of 0.543. C5G A43C gave a yeast fitness of 0.744. C5G A43U gave a yeast fitness of 0.719. For C5G A20C C33U C62G, the yeast fitness was ≤ 0.5.
